Assay results as given in the EternaBench riboswitch data.

System: MS2 coat protein
Test: apparent Kd, MS2 coat protein; higher = weaker binding; RNA-MaP array; FMN 200 µM where present
Method in brief: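 The apparent Kd is reported as the median of filtered per-cluster binding-curve fits. To get these curves, designs transcribed by stalled E. coli RNA polymerase on Illumina sequencing-chip clusters were titrated with SNAP-549-labelled MS2 coat protein from 0.7 or 1.5 nM, doubling to 3 µM. Titrations were run without and then with constant ligand in 100 mM Tris-HCl pH 7.5, 80 mM KCl, 4 mM MgCl2, BSA, DTT, yeast tRNA and Tween-20, and green signal was normalised to red-channel RNA signal and control-cluster median Fmax.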

[1] = designed as: ON switch for flavin mononucleotide, no ligand
[2] = ligand present: flavin mononucleotide, designed as: ON switch for flavin mononucleotide
[3] = designed as: OFF switch for flavin mononucleotide, no ligand
[4] = ligand present: flavin mononucleotide, designed as: OFF switch for flavin mononucleotide

CAGGAGAACACAGGAUAUCCGUAAAACAUGAGGAUCACCCAUGUUUGUGGCCCGCCAGGGCUGACGGAGAAGGGUGACUCGCAC
apparent Kd [1]: 6.69 nM | apparent Kd [2]: 5.61 nM

GCUGUCGCAUGAGGAUAUGGUCUGCUUUGCAGACCAGAAGGCAUGUCAAUAGACAUGAGGAUCACCCAUGUAGUUAAGACAGCA
apparent Kd [1]: 766 nM | apparent Kd [2]: 46.6 nM

GCGAAUCAGUGAGGAUAUACAUAAUUUAUACCUGUAGAAGGCACAAACCUCAAGACAUGAGGAUCACCCAUGUGACAUAUCGCU
apparent Kd [3]: 43.3 nM | apparent Kd [4]: 66.8 nM

AUCAUCCUAGGAUAUACAUGGAUAUACAUUCAUGUGGACCUACAUGAGGAUCACCCAUGUAGAAGGAGGAUGAU
apparent Kd [3]: 33.4 nM | apparent Kd [4]: 88.8 nM

ACUGGAGCAGGAUAUAUAUGACGUGCUUCGGCACGAAGAUCACAUGAGGAUCACCCAUGUAGAAGGGCUCCAGU
apparent Kd [3]: 106 nM | apparent Kd [4]: 813 nM

AUCAGCACGUCAGGAUAUACGUCACUGCGUCAGCAGUGUGGUAAGAUCACAUGAGGAUCACCCAUGUAGAAGGGACGAGCUGAU
apparent Kd [3]: 14.1 nM | apparent Kd [4]: 317 nM

AUCAGCUCGCCAGGAUAUACGUCACUGCGUCAGCAGUGUGGUAAGAUCACAUGAGGAUCACCCAUGUAGAAGGGACGAGCUGAU
apparent Kd [3]: 10.3 nM | apparent Kd [4]: 69.2 nM

GUCCCGUCUAGCUUCAGCACAUGAGGAUCACCCAUGUCCUAGAGAAGGGCCUAGAGUUAUCAAAGGCAGGAUAUCUGCACAUGG
apparent Kd [3]: 30.8 nM | apparent Kd [4]: 47.7 nM

UGAUAACAUGAGGAUCACCCAUGUCAGGAUAUAAAUUGAGCUCCUUGGACGCCACCGUUUAGAAGGGACGCAUG
apparent Kd [3]: 23.7 nM | apparent Kd [4]: 22.7 nM

GACUGCUGAGGAUAUACAUGAGGAUCACCCAUGUGCUUCAGCUACGAGAGUAGCAUUGGUAGAAGGUAGUAGUC
apparent Kd [3]: 12.1 nM | apparent Kd [4]: 22.1 nM

GCCAACGCAUGAGGAUAUGCUCCCGUUUCGGGAGCAGAAGGCAUGUCAUAAGACAUGAGGAUCACCCAUGUAGUUAACAUGGCA
apparent Kd [1]: 572 nM | apparent Kd [2]: 31.2 nM

GCAAUCGCAUGAGGAUAUGCUGGAGUUUAGACAGCAGAAGGCAUGUCAUAAGACAUGAGGAUCACCCAUGUAGUUACAAUGGCA
apparent Kd [1]: 41 nM | apparent Kd [2]: 11.9 nM

GGGCAAAAGUAGAAGGGAUAUACGAAAAGUAUAUCAGGAUAUACAUGAGGAUCACCCAUGUUCUGAAAGUGAAAAUCCUCCCUA
apparent Kd [3]: 40.8 nM | apparent Kd [4]: 317 nM

GGAUAGGACAGAGGAUAUACGUGCUAGAGAUACUAGCAAAAUUUUCUCACAUGAGGAUCACCCAUGUAGAAGGCUGUCCUAUCG
apparent Kd [3]: 5.08 nM | apparent Kd [4]: 17.4 nM

AAGAAAGAGCGAGGAUAUGCGAUAAAAUAAUAAGCAGAAGGUGCAUAACAUGAGGAUCACCCAUGUUGUUGUCAUGUCAAGAUU
apparent Kd [3]: 14.2 nM | apparent Kd [4]: 18.2 nM

AAUAUUUAUUGAGGAUAUUCAUACACUGUAUACGGAGAAGGCAAUCAAUCAUGAGGACAUGAGGAUCACCCAUGUUGUGACCAU
apparent Kd [1]: 10.7 nM | apparent Kd [2]: 9.69 nM

CUUUUGUGAGGAUAUCAGUAGUAUAAAAAUAAAAUUACUACUGAGAAGGCACAUGAGGAUCACCCAUGUUCCUC
apparent Kd [3]: 39 nM | apparent Kd [4]: 226 nM

AAAGGUUGAGGAUAUGCGUGGAAAAAGUGUAUUCAAAAAAAACAUGAGGAUCACCCAUGUAGAAGGCGACCAAA
apparent Kd [3]: 93.6 nM | apparent Kd [4]: 245 nM

AAUAACAGAGGAUAUACUAUUUUAUGUGUUUGUUGUUUUAAACAUGAGGAUCACCCAUGUAGAAGGCUGAUUAA
apparent Kd [3]: 32.7 nM | apparent Kd [4]: 38.8 nM

CUUUAGUGAGGAUAUGUGGCUUCGAUCGUGAGAUCGAGGCUACAGAAGGCACAUGAGGAUCACCCAUGUUUCUU
apparent Kd [3]: 17.2 nM | apparent Kd [4]: 81 nM

UUGAGGUGCAAGAAGGAUCACAUGAGGAUCACCCAUGUGAUAUAAAGUCUCGAGAUUUUAUAUCGAUAGGAUAUUGCACCGAAC
apparent Kd [1]: 19.9 nM | apparent Kd [2]: 13.8 nM

UAAUAAAGUGUGAGGAUAUGCUGGUCGAUAGAUCAGCAGAAGGCACAUGAGGAUCACCCAUGUAAUAUAUUUUA
apparent Kd [3]: 57.9 nM | apparent Kd [4]: 247 nM

GGUCAACAUGAGGAUCACCCAUGUAAGCCAAGGCAAGGAUAUGGGUAUAGGGUACUAGGGUUAGAAGGUGCCAAUA
apparent Kd [1]: 144 nM | apparent Kd [2]: 182 nM

GAGAUGUGAGGAUAUCUAGACCGCGGAAGAGCCGCAGUCCGAGAGAAGGCACAUGAGGAUCACCCAUGUGAUGA
apparent Kd [3]: 33.4 nM | apparent Kd [4]: 61.2 nM

GUACAGCGACAUGAGGAUCACCCAUGUAGCCGCCGAUCGUCGCAGGAUAUGGCAAAGGUUAACAGUCAGAAGGGUGAUGUUCGA
apparent Kd [1]: 73.6 nM | apparent Kd [2]: 41.3 nM

CUCAAACAUGAGGAUCACCCAUGUCAGGAUAUGAUACUAUGUACUUCGGUACAUAGUAUCAGAAGGGAUAUGAA
apparent Kd [3]: 87.6 nM | apparent Kd [4]: 111 nM

AAAUUUAACGAAGGAUAUACUAACAUGAGGAUCACCCAUGUGUGCUUCGUGUUGCUGAAAUUCGGGUAGAAGGUCGUAUACAUA
apparent Kd [3]: 54.8 nM | apparent Kd [4]: 145 nM

GCACUGGAUGUAGGAUAUCAGGACGAUAAGUCCUGAGAAGGACAUGAGGAUCACCCAUGUCUCAUAAACCAGUGCUAUAAUAUA
apparent Kd [3]: 14.6 nM | apparent Kd [4]: 18.8 nM
